Data from ChEMBL document CHEMBL4715736, “Identification of anticancer agents based on the thieno[2,3-b]pyridine and 1H-pyrazole molecular scaffolds” (2016).

Key:
Assay type in all cases: functional
SK-MEL-28 [1] = test: Growth inhibition of human SK-MEL-28 cells incubated for 48 hrs by sulforhodamine B assay
Method in brief: (§1)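 NCI DTP 60-line human tumour panel. Dose-response curves were run only for ligands active in the initial 10 µM screen. GI50 (concentration giving 50% of maximal inhibition of proliferation) and TGI (concentration giving total growth inhibition) were derived from these curves.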

CCRF-CEM = test: Growth inhibition of human CCRF-CEM cells assessed as cell growth at 1 uM incubated for 48 hrs by sulforhodamine B assay relative to control; settings: read-out: Activity
Method in brief: (§2)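 NCI Developmental Therapeutics Program NCI60 panel. Compounds that were active in the 10 µM one-dose screen went on to dose–response testing. Growth at each concentration is expressed relative to untreated control (100%). GI50 (concentration giving 50% of maximal inhibition of proliferation) and TGI (concentration giving total growth inhibition) were derived from the curves.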

SF-295 = test: Growth inhibition of human SF-295 cells assessed as cell growth at 0.01 uM incubated for 48 hrs by sulforhodamine B assay relative to control; settings: read-out: Activity
SK-OV-3 = test: Growth inhibition of human SK-OV-3 cells assessed as cell growth at 100 uM incubated for 48 hrs by sulforhodamine B assay relative to control; settings: read-out: Activity
HT-29 [2] = test: Growth inhibition of human HT-29 cells assessed as cell growth at 0.1 uM incubated for 48 hrs by sulforhodamine B assay relative to control; settings: read-out: Activity
HOP-62 = test: Growth inhibition of human HOP-62 cells assessed as cell growth at 0.01 uM incubated for 48 hrs by sulforhodamine B assay relative to control; settings: read-out: Activity
HCT-15 = test: Growth inhibition of human HCT-15 cells assessed as cell growth at 1 uM incubated for 48 hrs by sulforhodamine B assay relative to control; settings: read-out: Activity
DU-145 [3] = test: Growth inhibition of human DU-145 cells assessed as cell growth at 0.1 uM incubated for 48 hrs by sulforhodamine B assay relative to control; settings: read-out: Activity; method in brief: as §2
SN12C = test: Growth inhibition of human SN12C cells incubated for 48 hrs by sulforhodamine B assay; settings: for CC50: read-out: LC50 (the source's name); method in brief: as §1
OVCAR-8 = test: Growth inhibition of human OVCAR-8 cells incubated for 48 hrs by sulforhodamine B assay; settings: for CC50: read-out: LC50 (the source's name); method in brief: as §1
SF-268 = test: Growth inhibition of human SF-268 cells assessed as cell growth at 100 uM incubated for 48 hrs by sulforhodamine B assay relative to control; settings: read-out: Activity
TK-10 = test: Growth inhibition of human TK-10 cells assessed as cell growth at 0.01 uM incubated for 48 hrs by sulforhodamine B assay relative to control; settings: read-out: Activity
CAKI-1 = test: Growth inhibition of human CAKI-1 cells assessed as cell growth at 1 uM incubated for 48 hrs by sulforhodamine B assay relative to control; settings: read-out: Activity; method in brief: as §2
KM12 = test: Growth inhibition of human KM12 cells assessed as cell growth at 0.1 uM incubated for 48 hrs by sulforhodamine B assay relative to control; settings: read-out: Activity
SNB-19 = test: Growth inhibition of human SNB-19 cells incubated for 48 hrs by sulforhodamine B assay; method in brief: as §1
NCI/ADR-RES = test: Growth inhibition of human NCI/ADR-RES cells assessed as cell growth at 0.01 uM incubated for 48 hrs by sulforhodamine B assay relative to control; settings: read-out: Activity
DU-145 [4] = test: Growth inhibition of human DU-145 cells assessed as cell growth at 1 uM incubated for 48 hrs by sulforhodamine B assay relative to control; settings: read-out: Activity; method in brief: as §2
ACHN = test: Growth inhibition of human ACHN cells assessed as cell growth at 1 uM incubated for 48 hrs by sulforhodamine B assay relative to control; settings: read-out: Activity
U-251 [5] = test: Growth inhibition of human U-251 cells assessed as cell growth at 0.01 uM incubated for 48 hrs by sulforhodamine B assay relative to control; settings: read-out: Activity
MCF7 = test: Growth inhibition of human MCF7 cells incubated for 48 hrs by sulforhodamine B assay; settings: for CC50: read-out: LC50 (the source's name)
Method in brief: (§3)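 NCI60 panel at the NCI Developmental Therapeutics Program. Only compounds active in the 10 µM screen went to dose-response testing. GI50, the concentration giving 50% of maximal inhibition of proliferation, and TGI, the concentration giving total growth inhibition, were derived from the dose-response curves.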

UO-31 = test: Growth inhibition of human UO-31 cells assessed as cell growth at 0.01 uM incubated for 48 hrs by sulforhodamine B assay relative to control; settings: read-out: Activity
OVCAR-4 [6] = test: Growth inhibition of human OVCAR-4 cells incubated for 48 hrs by sulforhodamine B assay; settings: for CC50: read-out: LC50 (the source's name); method in brief: as §1
HCT-116 = test: Growth inhibition of human HCT-116 cells assessed as cell growth at 1 uM incubated for 48 hrs by sulforhodamine B assay relative to control; settings: read-out: Activity
OVCAR-4 [7] = test: Growth inhibition of human OVCAR-4 cells assessed as cell growth at 0.01 uM incubated for 48 hrs by sulforhodamine B assay relative to control; settings: read-out: Activity
LOX IMVI = test: Growth inhibition of human LOX IMVI cells assessed as cell growth at 0.01 uM incubated for 48 hrs by sulforhodamine B assay relative to control; settings: read-out: Activity
Hs-578T = test: Growth inhibition of human Hs-578T cells incubated for 48 hrs by sulforhodamine B assay; settings: for CC50: read-out: LC50 (the source's name); method in brief: as §3
RPMI-8226 = test: Growth inhibition of human RPMI-8226 cells assessed as cell growth at 0.1 uM incubated for 48 hrs by sulforhodamine B assay relative to control; settings: read-out: Activity
SK-MEL-28 [8] = test: Growth inhibition of human SK-MEL-28 cells assessed as cell growth at 0.1 uM incubated for 48 hrs by sulforhodamine B assay relative to control; settings: read-out: Activity
OVCAR-3 = test: Growth inhibition of human OVCAR-3 cells assessed as cell growth at 1 uM incubated for 48 hrs by sulforhodamine B assay relative to control; settings: read-out: Activity
NCI-H322M = test: Growth inhibition of human NCI-H322M cells assessed as cell growth at 0.1 uM incubated for 48 hrs by sulforhodamine B assay relative to control; settings: read-out: Activity
U-251 [9] = test: Growth inhibition of human U-251 cells assessed as cell growth at 0.1 uM incubated for 48 hrs by sulforhodamine B assay relative to control; settings: read-out: Activity
HT-29 [10] = test: Growth inhibition of human HT-29 cells assessed as cell growth at 100 uM incubated for 48 hrs by sulforhodamine B assay relative to control; settings: read-out: Activity
UACC-62 = test: Growth inhibition of human UACC-62 cells assessed as cell growth at 1 uM incubated for 48 hrs by sulforhodamine B assay relative to control; settings: read-out: Activity
NCI-H23 = test: Growth inhibition of human NCI-H23 cells assessed as cell growth at 1 uM incubated for 48 hrs by sulforhodamine B assay relative to control; settings: read-out: Activity
PC-3 = test: Growth inhibition of human PC-3 cells assessed as cell growth at 0.1 uM incubated for 48 hrs by sulforhodamine B assay relative to control; settings: read-out: Activity

## Cc1ccc(NC(=O)c2sc3nc4c(cc3c2N)C(=O)CCC4)cc1C
SK-MEL-28 [1]
  GI50: 1.51 µM
  LC50: > 100 µM
  TGI: > 100 µM
CCRF-CEM
  growth at 1 µM: 7%
SF-295
  growth at 0.01 µM: 91%
SK-OV-3
  growth at 100 µM: 8%
HT-29 [2]
  growth at 0.1 µM: 104%
HOP-62
  growth at 0.01 µM: 89%
HCT-15
  growth at 1 µM: 32%
DU-145 [3]
  growth at 0.1 µM: 101%
SN12C
  GI50: 0.675 µM
  TGI: > 100 µM
  CC50: > 100 µM
OVCAR-8
  GI50: 3.06 µM
  TGI: > 100 µM
  CC50: > 100 µM
SF-268
  growth at 100 µM: 14%
TK-10
  growth at 0.01 µM: 96%
CAKI-1
  growth at 1 µM: 41%
KM12
  growth at 0.1 µM: 96%
SNB-19
  GI50: 0.558 µM
  LC50: > 100 µM
  TGI: > 100 µM
NCI/ADR-RES
  growth at 0.01 µM: 100%
DU-145 [4]
  growth at 1 µM: 35%
ACHN
  growth at 1 µM: 46%
U-251 [5]
  growth at 0.01 µM: 98%
MCF7
  GI50: 0.339 µM
  TGI: > 100 µM
  CC50: > 100 µM
UO-31
  growth at 0.01 µM: 81%
OVCAR-4 [6]
  GI50: 0.0201 µM
  TGI: > 100 µM
  CC50: > 100 µM
HCT-116
  growth at 1 µM: 33%
OVCAR-4 [7]
  growth at 0.01 µM: 94%
LOX IMVI
  growth at 0.01 µM: 97%
Hs-578T
  GI50: 0.356 µM
  TGI: > 100 µM
  CC50: > 100 µM
RPMI-8226
  growth at 0.1 µM: 97%
SK-MEL-28 [8]
  growth at 0.1 µM: 87%
OVCAR-3
  growth at 1 µM: 3%
NCI-H322M
  growth at 0.1 µM: 94%
U-251 [9]
  growth at 0.1 µM: 92%
HT-29 [10]
  growth at 100 µM: -23%

## CN1CCc2nc3sc(C(N)=O)c(N)c3c(-c3cccs3)c2C1
SK-MEL-28 [1]
  GI50: 2.91 µM
  LC50: > 100 µM
  TGI: 9.59 µM
CCRF-CEM
  growth at 1 µM: 104%
SF-295
  growth at 0.01 µM: 93%
UACC-62
  growth at 1 µM: 93%
SK-OV-3
  growth at 100 µM: 17%
HT-29 [2]
  growth at 0.1 µM: 104%
HOP-62
  growth at 0.01 µM: 101%
HCT-15
  growth at 1 µM: 93%
DU-145 [3]
  growth at 0.1 µM: 115%
SN12C
  GI50: 2.69 µM
  TGI: > 100 µM
  CC50: > 100 µM
OVCAR-8
  GI50: 2.7 µM
  TGI: > 100 µM
  CC50: > 100 µM
SF-268
  growth at 100 µM: 2%
TK-10
  growth at 0.01 µM: 101%
CAKI-1
  growth at 1 µM: 82%
KM12
  growth at 0.1 µM: 105%
SNB-19
  GI50: 4.34 µM
  LC50: > 100 µM
  TGI: > 100 µM
NCI/ADR-RES
  growth at 0.01 µM: 100%
DU-145 [4]
  growth at 1 µM: 108%
U-251 [5]
  growth at 0.01 µM: 99%
MCF7
  GI50: 4.1 µM
  TGI: > 100 µM
  CC50: > 100 µM
UO-31
  growth at 0.01 µM: 97%
OVCAR-4 [6]
  GI50: 7.38 µM
  TGI: > 100 µM
  CC50: > 100 µM
HCT-116
  growth at 1 µM: 75%
OVCAR-4 [7]
  growth at 0.01 µM: 110%
LOX IMVI
  growth at 0.01 µM: 97%
Hs-578T
  GI50: 3.07 µM
  TGI: 21.7 µM
  CC50: > 100 µM
RPMI-8226
  growth at 0.1 µM: 121%
SK-MEL-28 [8]
  growth at 0.1 µM: 103%
OVCAR-3
  growth at 1 µM: 87%
NCI-H23
  growth at 1 µM: 89%
PC-3
  growth at 0.1 µM: 110%
NCI-H322M
  growth at 0.1 µM: 102%
U-251 [9]
  growth at 0.1 µM: 98%
HT-29 [10]
  growth at 100 µM: -1%
